Laboratory results taken from paper PMC4220649 (Blood Cancer Journal, 2014).
Entries after “also recorded” stand apart in the source; their conditions may differ. Like-named read-outs stand apart in the source and are kept apart here.

Test system: patients with relapsed/refractory lymphoma
Format: in vivo, human
Conditions: for Drug-related AE: Skin/SC tissue disorders / Drug-related grade ⩾3 AE: Skin/SC tissue disorders: MedDRA SOC; for Drug-related grade ⩾3 AE: Renal failure: includes renal failure acute; for Drug-related AE: PN NEC: peripheral neuropathy, high-level term
In short: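 Open-label phase 1 in patients with relapsed/refractory lymphoma after ⩾2 prior therapies. Dosing started at one patient per level with doubling from 0.125 to 1.0 mg/m2, then followed a 3+3 schema up to 3.11 mg/m2. DLTs were assessed in cycle 1, and AEs were graded by NCI-CTCAE v3.0.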

## CC(C)C[C@H](NC(=O)CNC(=O)c1cc(Cl)ccc1Cl)B(O)O [ixazomib]
1.76 mg/m^2 cohort
  DLTs in cycle 1: one grade 4 neutropenia
2.34 mg/m^2 cohort
  DLTs in cycle 1: DLTs occurred in one of six DLT-evaluable patients
3.11 mg/m^2 cohort
  DLTs in cycle 1: two DLTs occurred in four DLT-evaluable patients
DLT-evaluable population, 28 patients
  Patients who reported DLTs: Four
IV, days 1, 8 and 15 of 28-day cycles
  MTD (maximum tolerated dose): 2.34 mg/m^2
All doses, Total (n=30)
  Drug-related AE: Skin/SC tissue disorders: 8 (27) n (%)
  Drug-related grade ⩾3 AE: Skin/SC tissue disorders: 2 (7) n (%)
  Drug-related AE: Abdominal pain: 5 (17) n (%)
  Drug-related AE: Any AE: 30 (100) n (%)
  Drug-related AE: Arthralgia: 3 (10) n (%)
  Drug-related AE: Chills: 4 (13) n (%)
  Drug-related AE: Constipation: 3 (10) n (%)
  Drug-related AE: Cough: 4 (13) n (%)
  Drug-related AE: Decreased appetite: 6 (20) n (%)
  Drug-related AE: Decreased platelet count: 3 (10) n (%)
  Drug-related AE: Diarrhea: 10 (33) n (%)
  Drug-related AE: Dysgeusia: 4 (13) n (%)
  Drug-related AE: Fatigue: 13 (43) n (%)
  Drug-related AE: Headache: 6 (20) n (%)
  Drug-related AE: Hypokalemia: 4 (13) n (%)
  Drug-related AE: Lymphopenia: 4 (13) n (%)
  Drug-related AE: Nausea: 8 (27) n (%)
  Drug-related AE: Neutropenia: 6 (20) n (%)
  Drug-related AE: Oral herpes: 4 (13) n (%)
  Drug-related AE: Pain in extremity: 3 (10) n (%)
  Drug-related AE: Paresthesia: 3 (10) n (%)
  Drug-related AE: Peripheral edema: 4 (13) n (%)
  Drug-related AE: Pyrexia: 5 (17) n (%)
  Drug-related AE: Thrombocytopenia: 8 (27) n (%)
  Drug-related AE: Vomiting: 8 (27) n (%)
  Drug-related grade ⩾3 AE: Any grade ⩾3 AE: 14 (47) n (%)
  Drug-related grade ⩾3 AE: Dehydration: 2 (7) n (%)
  Drug-related grade ⩾3 AE: Diarrhea: 3 (10) n (%)
  Drug-related grade ⩾3 AE: Lymphopenia: 2 (7) n (%)
  Drug-related grade ⩾3 AE: Neutropenia: 6 (20) n (%)
  Drug-related grade ⩾3 AE: Thrombocytopenia: 4 (13) n (%)
  Drug-related grade ⩾3 AE: Renal failure: 2 (7) n (%)
  Drug-related AE: PN NEC: 4 (13) n (%)
Dose 1.4 mg/m^2 (n=4)
  Drug-related AE: Skin/SC tissue disorders: 1 n
  Drug-related grade ⩾3 AE: Skin/SC tissue disorders: 0 n
  Drug-related AE: Abdominal pain: 0 n
  Drug-related AE: Any AE: 4 n
  Drug-related AE: Arthralgia: 0 n
  Drug-related AE: Chills: 0 n
  Drug-related AE: Constipation: 0 n
  Drug-related AE: Cough: 0 n
  Drug-related AE: Decreased appetite: 1 n
  Drug-related AE: Decreased platelet count: 0 n
  Drug-related AE: Diarrhea: 0 n
  Drug-related AE: Dysgeusia: 1 n
  Drug-related AE: Fatigue: 2 n
  Drug-related AE: Headache: 0 n
  Drug-related AE: Hypokalemia: 0 n
  Drug-related AE: Lymphopenia: 1 n
  Drug-related AE: Nausea: 1 n
  Drug-related AE: Neutropenia: 1 n
  Drug-related AE: Oral herpes: 1 n
  Drug-related AE: Pain in extremity: 0 n
  Drug-related AE: Paresthesia: 1 n
  Drug-related AE: Peripheral edema: 0 n
  Drug-related AE: Pyrexia: 0 n
  Drug-related AE: Thrombocytopenia: 2 n
  Drug-related AE: Vomiting: 0 n
  Drug-related grade ⩾3 AE: Any grade ⩾3 AE: 3 n
  Drug-related grade ⩾3 AE: Dehydration: 0 n
  Drug-related grade ⩾3 AE: Diarrhea: 0 n
  Drug-related grade ⩾3 AE: Lymphopenia: 0 n
  Drug-related grade ⩾3 AE: Neutropenia: 1 n
  Drug-related grade ⩾3 AE: Thrombocytopenia: 1 n
  Drug-related grade ⩾3 AE: Renal failure: 0 n
  Drug-related AE: PN NEC: 0 n
Dose 1.76 mg/m^2 (n=7)
  Drug-related AE: Skin/SC tissue disorders: 2 n
  Drug-related grade ⩾3 AE: Skin/SC tissue disorders: 0 n
  Drug-related AE: Abdominal pain: 1 n
  Drug-related AE: Any AE: 7 n
  Drug-related AE: Arthralgia: 0 n
  Drug-related AE: Chills: 2 n
  Drug-related AE: Constipation: 0 n
  Drug-related AE: Cough: 2 n
  Drug-related AE: Decreased appetite: 1 n
  Drug-related AE: Decreased platelet count: 1 n
  Drug-related AE: Diarrhea: 3 n
  Drug-related AE: Dysgeusia: 2 n
  Drug-related AE: Fatigue: 4 n
  Drug-related AE: Headache: 2 n
  Drug-related AE: Hypokalemia: 1 n
  Drug-related AE: Lymphopenia: 0 n
  Drug-related AE: Nausea: 3 n
  Drug-related AE: Neutropenia: 1 n
  Drug-related AE: Oral herpes: 1 n
  Drug-related AE: Pain in extremity: 0 n
  Drug-related AE: Paresthesia: 0 n
  Drug-related AE: Peripheral edema: 1 n
  Drug-related AE: Pyrexia: 3 n
  Drug-related AE: Thrombocytopenia: 2 n
  Drug-related AE: Vomiting: 4 n
  Drug-related grade ⩾3 AE: Any grade ⩾3 AE: 3 n
  Drug-related grade ⩾3 AE: Dehydration: 0 n
  Drug-related grade ⩾3 AE: Diarrhea: 0 n
  Drug-related grade ⩾3 AE: Lymphopenia: 0 n
  Drug-related grade ⩾3 AE: Neutropenia: 1 n
  Drug-related grade ⩾3 AE: Thrombocytopenia: 1 n
  Drug-related grade ⩾3 AE: Renal failure: 0 n
  Drug-related AE: PN NEC: 2 n
Dose 2.34 mg/m^2 (n=10)
  Drug-related AE: Skin/SC tissue disorders: 4 n
  Drug-related grade ⩾3 AE: Skin/SC tissue disorders: 1 n
  Drug-related AE: Abdominal pain: 2 n
  Drug-related AE: Any AE: 10 n
  Drug-related AE: Arthralgia: 1 n
  Drug-related AE: Chills: 1 n
  Drug-related AE: Constipation: 0 n
  Drug-related AE: Cough: 1 n
  Drug-related AE: Decreased appetite: 0 n
  Drug-related AE: Decreased platelet count: 0 n
  Drug-related AE: Diarrhea: 2 n
  Drug-related AE: Dysgeusia: 1 n
  Drug-related AE: Fatigue: 2 n
  Drug-related AE: Headache: 1 n
  Drug-related AE: Hypokalemia: 0 n
  Drug-related AE: Lymphopenia: 2 n
  Drug-related AE: Nausea: 1 n
  Drug-related AE: Neutropenia: 3 n
  Drug-related AE: Oral herpes: 1 n
  Drug-related AE: Pain in extremity: 2 n
  Drug-related AE: Paresthesia: 1 n
  Drug-related AE: Peripheral edema: 2 n
  Drug-related AE: Pyrexia: 2 n
  Drug-related AE: Thrombocytopenia: 2 n
  Drug-related AE: Vomiting: 1 n
  Drug-related grade ⩾3 AE: Any grade ⩾3 AE: 4 n
  Drug-related grade ⩾3 AE: Dehydration: 0 n
  Drug-related grade ⩾3 AE: Diarrhea: 0 n
  Drug-related grade ⩾3 AE: Lymphopenia: 1 n
  Drug-related grade ⩾3 AE: Neutropenia: 3 n
  Drug-related grade ⩾3 AE: Thrombocytopenia: 1 n
  Drug-related grade ⩾3 AE: Renal failure: 0 n
  Drug-related AE: PN NEC: 0 n
Dose 3.11 mg/m^2 (n=5)
  Drug-related AE: Skin/SC tissue disorders: 0 n
  Drug-related grade ⩾3 AE: Skin/SC tissue disorders: 0 n
  Drug-related AE: Abdominal pain: 2 n
  Drug-related AE: Any AE: 5 n
  Drug-related AE: Arthralgia: 2 n
  Drug-related AE: Chills: 1 n
  Drug-related AE: Constipation: 3 n
  Drug-related AE: Cough: 1 n
  Drug-related AE: Decreased appetite: 3 n
  Drug-related AE: Decreased platelet count: 2 n
  Drug-related AE: Diarrhea: 4 n
  Drug-related AE: Dysgeusia: 0 n
  Drug-related AE: Fatigue: 2 n
  Drug-related AE: Headache: 1 n
  Drug-related AE: Hypokalemia: 2 n
  Drug-related AE: Lymphopenia: 1 n
  Drug-related AE: Nausea: 2 n
  Drug-related AE: Neutropenia: 1 n
  Drug-related AE: Oral herpes: 1 n
  Drug-related AE: Pain in extremity: 1 n
  Drug-related AE: Paresthesia: 0 n
  Drug-related AE: Peripheral edema: 1 n
  Drug-related AE: Pyrexia: 0 n
  Drug-related AE: Thrombocytopenia: 1 n
  Drug-related AE: Vomiting: 3 n
  Drug-related grade ⩾3 AE: Any grade ⩾3 AE: 3 n
  Drug-related grade ⩾3 AE: Dehydration: 2 n
  Drug-related grade ⩾3 AE: Diarrhea: 3 n
  Drug-related grade ⩾3 AE: Lymphopenia: 1 n
  Drug-related grade ⩾3 AE: Neutropenia: 1 n
  Drug-related grade ⩾3 AE: Thrombocytopenia: 1 n
  Drug-related grade ⩾3 AE: Renal failure: 2 n
  Drug-related AE: PN NEC: 1 n
Dose 0.125–1.0 mg/m^2 (n=4)
  Drug-related AE: Skin/SC tissue disorders: 1 n
  Drug-related grade ⩾3 AE: Skin/SC tissue disorders: 1 n
  Drug-related AE: Abdominal pain: 0 n
  Drug-related AE: Any AE: 4 n
  Drug-related AE: Arthralgia: 0 n
  Drug-related AE: Chills: 0 n
  Drug-related AE: Constipation: 0 n
  Drug-related AE: Cough: 0 n
  Drug-related AE: Decreased appetite: 1 n
  Drug-related AE: Decreased platelet count: 0 n
  Drug-related AE: Diarrhea: 1 n
  Drug-related AE: Dysgeusia: 0 n
  Drug-related AE: Fatigue: 3 n
  Drug-related AE: Headache: 2 n
  Drug-related AE: Hypokalemia: 1 n
  Drug-related AE: Lymphopenia: 0 n
  Drug-related AE: Nausea: 1 n
  Drug-related AE: Neutropenia: 0 n
  Drug-related AE: Oral herpes: 0 n
  Drug-related AE: Pain in extremity: 0 n
  Drug-related AE: Paresthesia: 1 n
  Drug-related AE: Peripheral edema: 0 n
  Drug-related AE: Pyrexia: 0 n
  Drug-related AE: Thrombocytopenia: 1 n
  Drug-related AE: Vomiting: 0 n
  Drug-related grade ⩾3 AE: Any grade ⩾3 AE: 1 n
  Drug-related grade ⩾3 AE: Dehydration: 0 n
  Drug-related grade ⩾3 AE: Diarrhea: 0 n
  Drug-related grade ⩾3 AE: Lymphopenia: 0 n
  Drug-related grade ⩾3 AE: Neutropenia: 0 n
  Drug-related grade ⩾3 AE: Thrombocytopenia: 0 n
  Drug-related grade ⩾3 AE: Renal failure: 0 n
  Drug-related AE: PN NEC: 1 n
All doses
  Patients with grade ⩾3 neutropenia who required growth factor support: 2/6
  Patients with grade ⩾3 thrombocytopenia who required platelet transfusions: 0/4
All doses, n=30
  AEs of Skin and subcutaneous tissue disorders (MedDRA System Organ Class), patients: 27%
  Drug-related AE: diarrhea, patients: 33%
  Drug-related AE: fatigue, patients: 43%
  Drug-related AE: nausea, patients: 27%
  Drug-related AE: thrombocytopenia, patients: 27%
  Drug-related AE: vomiting, patients: 27%
  Drug-related grade ⩾3 AE: diarrhea, patients: 10%
  Drug-related grade ⩾3 AE: neutropenia, patients: 20%
  Drug-related grade ⩾3 AE: thrombocytopenia, patients: 13%
  Drug-related rash, patients: 17%
  Grade ⩾3 PN: no grade ⩾3 events were reported; also recorded: no patient had grade ⩾3 PN
  Patients who experienced serious AEs: Eight
  Patients with drug-related grade ⩾3 AEs: 47%
All doses, n=30, data cut-off 1 March 2013
  Discontinuation of ixazomib due to AEs: 10%
all-cause, all doses, n=30
  Patients with grade ⩾3 AEs: 73%
Grade 1 or 2, all doses, n=30
  Drug-related peripheral neuropathy (PN), patients: 13%
